Assay results taken from ChEMBL document CHEMBL4308910, “Metronidazole aryloxy, carboxy and azole derivatives: Synthesis, anti-tumor activity, QSAR, molecular docking and dynamics studies” (Bioorg Med Chem, 2019).
In brackets after ≈: the same amount, converted by molar mass.

How the values were obtained:
HT-29 = assay: Cytotoxicity against human HT-29 cells after 24 hrs by MTT assay; assay type: functional, cell-based; details: HT-29, 24 h
Summary of the method: (§1)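 Cells were grown in DMEM with 10% FBS and penicillin/streptomycin at 37 °C under 5% CO2. Seeding was 1×10^4 cells/well for A549 and MCF-7, or 1.2×10^4 cells/well for HT-29, followed by 24 h attachment. Compounds came from DMSO stocks diluted in serum-free DMEM, 0.1–1000 µg/mL, DMSO <0.5%, triplicate wells, 24 h. MTT (5 mg/mL stock in PBS) 3–4 h at 37 °C in dark; DMSO-solubilised A570. IC50 from 3 runs, mean ± S.E.M.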

A549 [1] = assay: Cytotoxicity against human A549 cells after 24 hrs by MTT assay; assay type: functional, cell-based; details: A549, 24 h; summary of the method: as §1
MCF7 = assay: Cytotoxicity against human MCF7 cells after 24 hrs by MTT assay; assay type: functional, cell-based; details: MCF7, 24 h; summary of the method: as §1
A549 [2] = assay: Induction of apoptosis in human A549 cells assessed as viable cells at 90 ug/mL after 16 hrs by propidium iodide/Annexin V/7-AAD staining-based flow cytometric analysis (reference value: 99.37%); assay type: functional; details: A549, 16 h, read-out: Activity
A549 [3] = assay: Induction of apoptosis in human A549 cells assessed as early apoptotic cells at 90 ug/mL after 16 hrs by propidium iodide/Annexin V/7-AAD staining-based flow cytometric analysis (reference value: 0.01%); assay type: functional
A549 [4] = assay: Induction of apoptosis in human A549 cells assessed as late apoptotic cells at 90 ug/mL after 16 hrs by propidium iodide/Annexin V/7-AAD staining-based flow cytometric analysis (reference value: 0.21%); assay type: functional
A549 [5] = assay: Induction of apoptosis in human A549 cells assessed as necrotic cells at 90 ug/mL after 16 hrs by propidium iodide/Annexin V/7-AAD staining-based flow cytometric analysis (reference value: 0.41%); assay type: functional

SMILES	IC50 (HT-29) [mg/L]	IC50 (A549 [1]) [mg/L]	IC50 (MCF7) [mg/L]	viability at 90 µg/mL (A549 [2]) [%]	Activity (A549 [3]) [%]	Activity (A549 [4]) [%]	Activity (A549 [5]) [%]
Cc1ncc([N+](=O)[O-])n1CCOC(=O)c1ccco1	287 (≈ 1080 µM)	167 (≈ 631 µM)	207 (≈ 779 µM)	–	–	–	–
Cc1ncc([N+](=O)[O-])n1CCOc1ccc2ccccc2c1	94.8 (≈ 319 µM)	96.1 (≈ 323 µM)	64.9 (≈ 218 µM)	47.6	10.13	29.33	12.96
Cc1ncc([N+](=O)[O-])n1CCOc1ccccc1[N+](=O)[O-]	581 (≈ 1990 µM)	573 (≈ 1960 µM)	583 (≈ 1990 µM)	–	–	–	–
COc1ccccc1C(=O)OCCn1c([N+](=O)[O-])cnc1C	283 (≈ 926 µM)	289 (≈ 947 µM)	447 (≈ 1460 µM)	–	–	–	–
Cc1ncc([N+](=O)[O-])n1CCOC(=O)c1ccc(Br)cc1	277 (≈ 783 µM)	194 (≈ 548 µM)	271 (≈ 766 µM)	–	–	–	–
Cc1nccn1CCn1c([N+](=O)[O-])cnc1C	142 (≈ 604 µM)	195 (≈ 831 µM)	157 (≈ 668 µM)	–	–	–	–
Cc1ncc([N+](=O)[O-])n1CCO [METRONIDAZOLE]	278 (≈ 1620 µM)	224 (≈ 1310 µM)	348 (≈ 2030 µM)	–	–	–	–
Cc1cc(OCCn2c([N+](=O)[O-])cnc2C)ccc1F	140 (≈ 503 µM)	226 (≈ 808 µM)	116 (≈ 415 µM)	–	–	–	–
Cc1ncc([N+](=O)[O-])n1CCn1ccnc1	115 (≈ 518 µM)	240 (≈ 1080 µM)	462 (≈ 2090 µM)	–	–	–	–
Cc1ncc([N+](=O)[O-])n1CCOc1ccc(Cl)c(Cl)c1	109 (≈ 344 µM)	77.9 (≈ 246 µM)	69.6 (≈ 220 µM)	6.85	5.73	61.15	26.27
Cc1ncc([N+](=O)[O-])n1CCOc1ccccc1	134 (≈ 543 µM)	107 (≈ 435 µM)	106 (≈ 430 µM)	–	–	–	–
Cc1ncc([N+](=O)[O-])n1CCOc1ccc([N+](=O)[O-])cc1	116 (≈ 396 µM)	110 (≈ 378 µM)	127 (≈ 433 µM)	–	–	–	–
Cc1ncc([N+](=O)[O-])n1CCCl	311 (≈ 1640 µM)	300 (≈ 1580 µM)	480 (≈ 2530 µM)	–	–	–	–
Cc1ncc([N+](=O)[O-])n1CCOC(=O)c1ccccc1F	146 (≈ 497 µM)	170 (≈ 578 µM)	262 (≈ 895 µM)	–	–	–	–
Cc1ncc([N+](=O)[O-])n1CCOc1ccc(C#N)cc1	76.8 (≈ 282 µM)	79.8 (≈ 293 µM)	83.2 (≈ 306 µM)	57.1	11.72	21.24	9.96
Cc1ccc(C(=O)OCCn2c([N+](=O)[O-])cnc2C)cc1	359 (≈ 1240 µM)	184 (≈ 636 µM)	256 (≈ 884 µM)	–	–	–	–
Cc1ncc([N+](=O)[O-])n1CCOc1cccc([N+](=O)[O-])c1	112 (≈ 383 µM)	108 (≈ 371 µM)	71.7 (≈ 245 µM)	–	–	–	–
Cc1ccc(S(=O)(=O)OCCn2c([N+](=O)[O-])cnc2C)cc1	328 (≈ 1010 µM)	196 (≈ 603 µM)	160 (≈ 491 µM)	–	–	–	–
Cc1ncc([N+](=O)[O-])n1CCn1cnc2ccccc21	148 (≈ 546 µM)	219 (≈ 809 µM)	103 (≈ 380 µM)	–	–	–	–
Cc1ncc([N+](=O)[O-])n1CCOC(=O)c1ccccc1Cl	279 (≈ 902 µM)	255 (≈ 823 µM)	380 (≈ 1230 µM)	–	–	–	–
CN(Cc1cnc2nc(N)nc(N)c2n1)c1ccc(C(=O)N[C@@H](CCC(=O)O)C(=O)O)cc1 [METHOTREXATE]	47.8 (≈ 105 µM)	39.3 (≈ 86.5 µM)	31.5 (≈ 69.3 µM)	–	–	–	–
Cc1cc(OCCn2c([N+](=O)[O-])cnc2C)ccc1Cl	159 (≈ 537 µM)	150 (≈ 506 µM)	188 (≈ 635 µM)	–	–	–	–
Cc1ncc([N+](=O)[O-])n1CCOc1ccc(F)c(Cl)c1	199 (≈ 664 µM)	122 (≈ 407 µM)	110 (≈ 367 µM)	–	–	–	–
Cc1ncc([N+](=O)[O-])n1CCn1nnc2ccccc21	538 (≈ 1980 µM)	701 (≈ 2580 µM)	384 (≈ 1410 µM)	–	–	–	–
COc1cccc(C(=O)OCCn2c([N+](=O)[O-])cnc2C)c1	293 (≈ 960 µM)	281 (≈ 921 µM)	428 (≈ 1400 µM)	–	–	–	–
Cc1ncc([N+](=O)[O-])n1CCOC(=O)c1ccccc1 [METRONIDAZOLE BENZOATE]	288 (≈ 1050 µM)	281 (≈ 1020 µM)	245 (≈ 889 µM)	–	–	–	–
Cc1ncc([N+](=O)[O-])n1CCOc1ccc(F)cc1	102 (≈ 386 µM)	129 (≈ 487 µM)	85.8 (≈ 324 µM)	–	–	–	–
Cc1ncc([N+](=O)[O-])n1CCOc1ccccc1Cl	552 (≈ 1960 µM)	574 (≈ 2040 µM)	378 (≈ 1340 µM)	–	–	–	–
